Measured values published in ChEMBL document CHEMBL3593207, “Imidazole clubbed 1,3,4-oxadiazole derivatives as potential antifungal agents” (2015).

Assays:
Assay type in all cases: functional
Candida albicans [1] = assay: Antifungal activity against clinical isolates of Candida albicans 2779 by broth microdilution assay
Procedure, shortened: (§1)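 CLSI M27-A3 broth microdilution. Compounds diluted to 1 mg/ml in 1% DMSO. Fluconazole (1 mg/ml) served as positive control, 1% DMSO as vehicle control, with media and culture controls. Triplicate at each concentration, repeated thrice. Inocula came from YPDA stocks subcultured in broth for 48 h at 37 °C.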

Candida tropicalis [2] = assay: Antifungal activity against clinical isolates of Candida tropicalis 2356 by broth microdilution assay; procedure, shortened: as §1
Candida albicans [3] = assay: Antifungal activity against clinical isolates of Candida albicans 2367 by broth microdilution assay; procedure, shortened: as §1
Candida albicans [4] = assay: Antifungal activity against Candida albicans ATCC 10261 by broth microdilution assay; procedure, shortened: as §1
Candida tropicalis [5] = assay: Antifungal activity against Candida tropicalis ATCC 750 by broth microdilution assay; procedure, shortened: as §1
Candida albicans [6] = assay: Antifungal activity against clinical isolates of Candida albicans 2323 by broth microdilution assay; procedure, shortened: as §1
Candida tropicalis [7] = assay: Antifungal activity against clinical isolates of Candida tropicalis 2029 by broth microdilution assay; procedure, shortened: as §1

Measured: MIC

CCc1ccnc(-c2nccn2Cc2nnc(Cc3ccc(C(C)C)cc3)o2)c1
> 1000 µg/mL: all assays above

CCc1ccnc(-c2nccn2Cc2nnc(-c3ccc(Cl)cc3)o2)c1
> 1000 µg/mL: all assays above

CCc1ccnc(-c2nccn2Cc2nnc(COc3ccc(Cl)cc3)o2)c1
> 1000 µg/mL: all assays above

CCc1ccnc(-c2nccn2Cc2nnc(-c3ccccc3)o2)c1
> 1000 µg/mL: all assays above

CCc1ccnc(-c2nccn2Cc2nnc(-c3ccccc3N)o2)c1
> 1000 µg/mL: all assays above

CCc1ccnc(-c2nccn2Cc2nnc(-c3ccc(Cl)cc3Cl)o2)c1
> 1000 µg/mL: all assays above

CCc1ccnc(-c2nccn2Cc2nnc(-c3ccccc3Cl)o2)c1
> 1000 µg/mL: all assays above
